# Laboratory results: ChEMBL document CHEMBL4038284, “Synthesis of novel quinoline-based 4,5-dihydro-1H-pyrazoles as potential anticancer, antifungal, antibacterial and antiprotozoal agents” (Eur J Med Chem, 2017)
# Tests used:
# [1] = tested on: Klebsiella pneumoniae; assay: Antibacterial activity against ESBL positive Klebsiella pneumoniae ATCC 700603 after 24 hrs by resazurin dye based microdilution assay; type: functional; conditions: Klebsiella pneumoniae, 700603, 24 h
# How it was run: (§1)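 MIC taken as the lowest concentration giving visible inhibition and/or by resazurin (1 mg/mL). Gentamicin was the control. Run in duplicate, repeated at least three times.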
# [2] = tested on: Klebsiella pneumoniae; assay: Antibacterial activity against carbapenemase positive Klebsiella pneumoniae BAA 1705 after 24 hrs by resazurin dye based microdilution assay; type: functional; conditions: BAA 1705, 24 h; how it was run: as §1
# [3] = tested on: Leishmania panamensis; assay: Antileshmanial activity against EpiR/GFP fused Leishmania panamensis MHOM/CO/87/UA140 intracellular amastigotes infected in human […] cells after 72 hrs by flow cytometric method; type: functional, cell-based; conditions: MHOM/CO/87/UA140, 72 h
# How it was run: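 PMA-treated U-937 cells (3 × 10^5 cells/mL) infected with stationary-phase GFP L. panamensis promastigotes (15:1), 3 h at 34 °C, then washed. After 24 h, compounds added at 50, 12.5, 3.125 and 0.78 µg/mL for 72 h at 37 °C. EC50 by Probit; triplicate, two experiments.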
# [4] = tested on: Candida albicans; assay: Antifungal activity against Candida albicans ATCC 10231 incubated for 48 hrs under dark condition by broth microdilution method; type: functional; conditions: ATCC 10231, 48 h
# How it was run: (§2)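 CLSI M27-A3 broth microdilution in RPMI-1640, DMSO ≤1%, compounds at 250-0.98 µg/mL final. Inoculum 1-5 × 10^3 CFU/mL. Incubated 48 h at 30 °C in a moist dark chamber, read at OD405. MIC80 and MIC50 taken from % inhibition dose-response curves (mean ± SEM, triplicate). Amphotericin B was the positive control.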
# [5] = tested on: Cryptococcus neoformans; assay: Antifungal activity against Cryptococcus neoformans ATCC 32264 incubated for 48 hrs under dark condition by broth microdilution method; type: functional; conditions: ATCC 32264, 48 h; how it was run: as §2
# [6] = tested on: Candida albicans; assay: Growth inhibition of Candida albicans ATCC 10231 at 250 ug/ml incubated for 48 hrs under dark condition by broth microdilution method relative to control; type: functional; conditions: ATCC 10231, 48 h, read-out: GI
# How it was run: (§3)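 CLSI M27-A3 broth microdilution in RPMI-1640, DMSO ≤1%. Inoculum 1-5 × 10^3 CFU/mL. Incubated 48 h at 30 °C, dark. % inhibition = 100 − (OD405 test − sterility control)/(OD405 growth control − sterility control), with growth and sterility control wells. Triplicate.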
# [7] = tested on: Candida albicans; assay: Growth inhibition of Candida albicans ATCC 10231 at 125 ug/ml incubated for 48 hrs under dark condition by broth microdilution method relative to control; type: functional; conditions: ATCC 10231, 48 h, read-out: GI; how it was run: as §3
# [8] = tested on: Candida albicans; assay: Growth inhibition of Candida albicans ATCC 10231 at 62.5 ug/ml incubated for 48 hrs under dark condition by broth microdilution method relative to control; type: functional; conditions: ATCC 10231, 48 h, read-out: GI; how it was run: as §3
# [9] = tested on: Candida albicans; assay: Growth inhibition of Candida albicans ATCC 10231 at 31.25 ug/ml incubated for 48 hrs under dark condition by broth microdilution method relative to control; type: functional; conditions: ATCC 10231, 48 h, read-out: GI; how it was run: as §3
# [10] = tested on: Candida albicans; assay: Growth inhibition of Candida albicans ATCC 10231 at 15.62 ug/ml incubated for 48 hrs under dark condition by broth microdilution method relative to control; type: functional; conditions: ATCC 10231, 48 h, read-out: GI; how it was run: as §3
# [11] = tested on: Candida albicans; assay: Growth inhibition of Candida albicans ATCC 10231 at 7.8 ug/ml incubated for 48 hrs under dark condition by broth microdilution method relative to control; type: functional; conditions: ATCC 10231, 48 h, read-out: GI; how it was run: as §3
# [12] = tested on: Candida albicans; assay: Growth inhibition of Candida albicans ATCC 10231 at 3.4 ug/ml incubated for 48 hrs under dark condition by broth microdilution method relative to control; type: functional; conditions: ATCC 10231, 48 h, read-out: GI
# [13] = tested on: Cryptococcus neoformans; assay: Growth inhibition of Cryptococcus neoformans ATCC 32264 at 250 ug/ml incubated for 48 hrs under dark condition by broth microdilution method relative to control; type: functional; conditions: ATCC 32264, 48 h, read-out: GI; how it was run: as §3
# [14] = tested on: Cryptococcus neoformans; assay: Growth inhibition of Cryptococcus neoformans ATCC 32264 at 125 ug/ml incubated for 48 hrs under dark condition by broth microdilution method relative to control; type: functional; conditions: ATCC 32264, 48 h, read-out: GI; how it was run: as §3
# [15] = tested on: Cryptococcus neoformans; assay: Growth inhibition of Cryptococcus neoformans ATCC 32264 at 62.5 ug/ml incubated for 48 hrs under dark condition by broth microdilution method relative to control; type: functional; conditions: ATCC 32264, 48 h, read-out: GI; how it was run: as §3
# [16] = tested on: Cryptococcus neoformans; assay: Growth inhibition of Cryptococcus neoformans ATCC 32264 at 31.25 ug/ml incubated for 48 hrs under dark condition by broth microdilution method relative to control; type: functional; conditions: ATCC 32264, 48 h, read-out: GI; how it was run: as §3
# [17] = tested on: Cryptococcus neoformans; assay: Growth inhibition of Cryptococcus neoformans ATCC 32264 at 15.62 ug/ml incubated for 48 hrs under dark condition by broth microdilution method relative to control; type: functional; conditions: ATCC 32264, 48 h, read-out: GI; how it was run: as §3
# [18] = tested on: Cryptococcus neoformans; assay: Growth inhibition of Cryptococcus neoformans ATCC 32264 at 7.8 ug/ml incubated for 48 hrs under dark condition by broth microdilution method relative to control; type: functional; conditions: ATCC 32264, 48 h, read-out: GI; how it was run: as §3
# [19] = tested on: Cryptococcus neoformans; assay: Growth inhibition of Cryptococcus neoformans ATCC 32264 at 3.4 ug/ml incubated for 48 hrs under dark condition by broth microdilution method relative to control; type: functional; conditions: ATCC 32264, 48 h, read-out: GI
# [20] = tested on: Staphylococcus aureus; assay: Antibacterial activity against methicillin-sensitive Staphylococcus aureus ATCC 25923 after 24 hrs by resazurin dye based microdilution assay; type: functional; conditions: ATCC 25923, 24 h; how it was run: as §1
# [21] = tested on: Staphylococcus aureus; assay: Antibacterial activity against methicillin-resistant Staphylococcus aureus ATCC 43300 after 24 hrs by resazurin dye based microdilution assay; type: functional; conditions: ATCC 43300, 24 h
# How it was run: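 Broth microdilution in Mueller Hinton broth, inoculum 5 × 10^5 – 8 × 10^5. Compound stocks diluted in MHB with 5% DMSO and 0.1% Tween 80. Incubation 24 h at 35-37 °C. MIC is the lowest concentration with visible growth inhibition and/or by resazurin (1 mg/mL) read-out. Gentamicin as control. Run in duplicate, replicated at least three times.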
# [22] = tested on: Staphylococcus aureus; assay: Antibacterial activity against vancomycin-intermediate Staphylococcus aureus after 24 hrs by resazurin dye based microdilution assay; type: functional; how it was run: as §1
# [23] = tested on: Escherichia coli; assay: Antibacterial activity against Escherichia coli ATCC 25922 after 24 hrs by resazurin dye based microdilution assay; type: functional; conditions: ATCC 25922, 24 h; how it was run: as §1
# [24] = tested on: Pseudomonas aeruginosa; assay: Antibacterial activity against Pseudomonas aeruginosa ATCC 27853 after 24 hrs by resazurin dye based microdilution assay; type: functional; conditions: ATCC 27853, 24 h; how it was run: as §1
# [25] = tested on: Neisseria gonorrhoeae; assay: Antibacterial activity against beta lactamase positive Neisseria gonorrhoeae ATCC 31426 by oxidase test; type: functional
# How it was run: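 Agar dilution MIC on GC agar with 1% isovitalex containing increasing compound concentrations. Plates inoculated with about 1×10^4 CFU (5 µL). MIC is the lowest concentration that inhibited growth, with growth confirmed by oxidase test. Run in duplicate, repeated at least three times.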
# [26] = tested on: Plasmodium falciparum; assay: Antiplasmodial activity against chloroquine-sensitive Plasmodium falciparum 3D7 assessed as reduction in parasitic LDH activity after 48 hrs by Malstat reagent based […] method; type: functional; conditions: 3D7, 48 h
# How it was run: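 Unsynchronized P. falciparum 3D7 at 0.5% parasitemia and 1% hematocrit in RPMI with 3% Albumax II. Exposed to 100, 25, 6.25 and 1.56 µg/mL for 48 h at 37 °C under 90% N2/5% CO2/5% O2. After three freeze-thaw cycles, LDH measured with Malstat and NBT/PES, 1 h in the dark, read at 650 nm. IC50 by Probit; triplicate, ≥2 experiments.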
# [27] = tested on: U-937; assay: Cytotoxicity against human U937 cells after 72 hrs by MTT assay; type: cell-based; conditions: u-937, 72 h
# How it was run: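 Exponentially growing U-937 at 1 × 10^5 cells/mL in RPMI-1640 with 10% FBS were exposed to 200, 50, 12.5 and 3.125 µg/mL for 72 h at 37 °C, 5% CO2. MTT for 3 h, stopped with isopropanol/SDS, formazan read at 570 nm, blank-corrected. LC50 by Probit from % viability against untreated cells. Triplicate, at least two independent experiments.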
# [28] = tested on: Trypanosoma cruzi; assay: Antitrypanosomal activity against Trypanosoma cruzi Tulahuen intracellular amastigote harboring LacZ infected in human U937 cells after 72 hrs by CPRG/Nonidet reagent based spectrophotometric method; type: functional, cell-based; conditions: U-937, 72 h
# How it was run: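 U-937 cells at 2.5 × 10^5 cells/mL in RPMI-1640 with 10% serum and 0.1 µg/mL PMA were infected with β-galactosidase-transfected Tulahuen epimastigotes at 5 parasites per cell. Infected cells were exposed to 50, 12.5, 3.125 and 0.78 µg/mL for 72 h. CPRG (100 uM) and 0.1% Nonidet P-40 were added for 3 h, read at 570 nm. EC50 by Probit. Triplicate, at least two experiments; benznidazole as reference.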
Structure (SMILES),MIC [1] [µg/mL],MIC [2] [µg/mL],EC50 [3] [µg/mL],MIC50 [4] [µg/mL],MIC80 [4] [µg/mL],MIC50 [5] [µg/mL],MIC80 [5] [µg/mL],inhibition of growth at 250 µg/mL [6] [%],inhibition of growth at 125 µg/mL [7] [%],inhibition of growth at 62.5 µg/mL [8] [%],inhibition of growth at 31.25 µg/mL [9] [%],inhibition of growth at 15.62 µg/mL [10] [%],inhibition of growth at 7.8 µg/mL [11] [%],inhibition of growth at 3.4 µg/mL [12] [%],inhibition of growth at 250 µg/mL [13] [%],inhibition of growth at 125 µg/mL [14] [%],inhibition of growth at 62.5 µg/mL [15] [%],inhibition of growth at 31.25 µg/mL [16] [%],inhibition of growth at 15.62 µg/mL [17] [%],inhibition of growth at 7.8 µg/mL [18] [%],other results
CC(=O)N1N=C(c2ccc(Br)cc2)CC1c1cccc(Nc2ccnc3cc(Cl)ccc23)c1 (stereo not given),> 1000,> 1000,3.66,≥ 250,≥ 250,250,≥ 250,29.9,27.9,19.1,15.7,15,13.9,13.7,71.2,48.4,23.6,19.6,18.3,16.9,inhibition of growth at 3.4 µg/mL [19]: 15.4%; MIC [20]: > 1000 µg/mL; MIC [21]: > 1000 µg/mL; MIC [22]: > 1000 µg/mL; MIC [23]: > 1000 µg/mL; MIC [24]: > 1000 µg/mL; MIC [25]: > 1000 µg/mL; EC50 [26]: 50.1 µg/mL; LC50 [27]: 10.2 µg/mL; EC50 [28]: 3.7 µg/mL
Cc1ccc(C2=NN(c3cc(Cl)cc(Cl)c3)C(c3cccc(Nc4ccnc5cc(Cl)ccc45)c3)C2)cc1 (stereo not given),> 1000,> 1000,18.1,≥ 250,≥ 250,≥ 250,≥ 250,17.9,3.88,0,0,0,0,0,40.9,15.3,8.02,6.71,1.85,1.15,inhibition of growth at 3.4 µg/mL [19]: 0%; MIC [20]: > 1000 µg/mL; MIC [21]: > 1000 µg/mL; MIC [22]: > 1000 µg/mL; MIC [23]: > 1000 µg/mL; MIC [24]: > 1000 µg/mL; MIC [25]: > 1000 µg/mL; EC50 [26]: 65.2 µg/mL; LC50 [27]: > 200 µg/mL; EC50 [28]: 49.2 µg/mL
Clc1ccc2c(Nc3cccc(C4CC(c5ccc(Br)cc5)=NN4c4ccccc4)c3)ccnc2c1 (stereo not given),> 1000,> 1000,3.59,≥ 250,≥ 250,≥ 250,≥ 250,44.9,26.3,12.6,9.65,8.46,4.31,3.09,45.1,20.1,20,11.8,7.94,7.67,inhibition of growth at 3.4 µg/mL [19]: 3.29%; MIC [20]: > 1000 µg/mL; MIC [21]: > 1000 µg/mL; MIC [22]: > 1000 µg/mL; MIC [23]: > 1000 µg/mL; MIC [24]: > 1000 µg/mL; MIC [25]: > 1000 µg/mL; EC50 [26]: 5.54 µg/mL; LC50 [27]: 9.2 µg/mL; EC50 [28]: 6.67 µg/mL
